# Source: ChEMBL document CHEMBL5724801, “EUbOPEN Chemogenomics Library - Multiplex” (2024)
# Values joined by “and” are separate entries in the source; they are usually repeats but may differ in a detail not shown here. Identical values can stand only once.
# What was measured:
# HEK-293T = assay: Multiplex assay against HEK293T; type: toxicity, cell-based; details: human
# Summary of the method: (§1)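 Cells were classed with CellPathfinder machine-learning gating, first as Hoechst high-intensity objects or normal cells, then (normal cells) as healthy, pyknosed or fragmented nuclei, and finally (pyknosed cells) as mitotic or apoptotic. Staining of live cells at seeding used Hoechst33342, BioTracker Green Microtubule Cytoskeleton Dye, MitoTracker Red and Annexin V Alexa Fluor 680, with imaging on a CQ1 microscope at 37°C and 5% CO2 after compound addition. Tubulin, mitochondrial-mass and membrane-permeability phenotypes are per cents of healthy-nucleus cells.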
# U2OS = assay: Multiplex assay against U2OS; type: toxicity, cell-based; details: human; summary of the method: as §1
# [1] = 24 h, 10 µM, compound concentration 10 uM
# [2] = 48 h, 1 µM, compound concentration 1 uM
# [3] = 48 h, 10 µM, compound concentration 10 uM
# [4] = 12 h, 1 µM, compound concentration 1 uM
# [5] = 12 h, 10 µM, compound concentration 10 uM
# [6] = 24 h, 1 µM, compound concentration 1 uM
smiles,measurement,setting,value
CC(C)(C)c1cc(NC(=O)Nc2ccc(-c3cn4c(n3)sc3cc(OCCN5CCOCC5)ccc34)cc2)no1 [QUIZARTINIB],Population Apoptotic (%),HEK-293T; [1],62% and 69%
same,Population Fragmented Nuclei (%),HEK-293T; [1],8% and 9%
same,Population Healthy Nuclei (%),HEK-293T; [1],79% and 78%
same,Population Hoechst High Intensity Objects (%),HEK-293T; [1],16% and 9%
same,Population Membrane Permeable-Phenotype (%),HEK-293T; [1],0%
same,Population Mitochondria Different-Phenotype (%),HEK-293T; [1],63% and 75%
same,Population Mitotic Cells (%),HEK-293T; [1],37% and 30%
same,Population Normal (%),HEK-293T; [1],83% and 90%
same,Population Pyknosed Nuclei (%),HEK-293T; [1],12% and 11%
same,Population Tubulin-Different-Phenotype (%),HEK-293T; [1],57% and 50%
same,Total Cell Count,HEK-293T; [1],413 and 321
same,Population Apoptotic (%),HEK-293T; [2],21%
same,Population Fragmented Nuclei (%),HEK-293T; [2],12% and 10%
same,Population Healthy Nuclei (%),HEK-293T; [2],80% and 82%
same,Population Hoechst High Intensity Objects (%),HEK-293T; [2],3% and 2%
same,Population Membrane Permeable-Phenotype (%),HEK-293T; [2],2% and 0%
same,Population Mitochondria Different-Phenotype (%),HEK-293T; [2],11% and 24%
same,Population Mitotic Cells (%),HEK-293T; [2],78%
same,Population Normal (%),HEK-293T; [2],96% and 97%
same,Population Pyknosed Nuclei (%),HEK-293T; [2],6%
same,Population Tubulin-Different-Phenotype (%),HEK-293T; [2],15% and 18%
same,Total Cell Count,HEK-293T; [2],851 and 566
same,Population Apoptotic (%),HEK-293T; [3],57% and 58%
same,Population Fragmented Nuclei (%),HEK-293T; [3],9% and 11%
same,Population Healthy Nuclei (%),HEK-293T; [3],77% and 73%
same,Population Hoechst High Intensity Objects (%),HEK-293T; [3],9% and 12%
same,Population Membrane Permeable-Phenotype (%),HEK-293T; [3],1% and 0%
same,Population Mitochondria Different-Phenotype (%),HEK-293T; [3],40% and 59%
same,Population Mitotic Cells (%),HEK-293T; [3],42% and 41%
same,Population Normal (%),HEK-293T; [3],90% and 87%
same,Population Pyknosed Nuclei (%),HEK-293T; [3],12% and 14%
same,Population Tubulin-Different-Phenotype (%),HEK-293T; [3],35% and 37%
same,Total Cell Count,HEK-293T; [3],583 and 392
same,Population Apoptotic (%),U2OS; [4],48% and 78%
same,Population Fragmented Nuclei (%),U2OS; [4],24% and 17%
same,Population Healthy Nuclei (%),U2OS; [4],61% and 70%
same,Population Hoechst High Intensity Objects (%),U2OS; [4],6% and 1%
same,Population Membrane Permeable-Phenotype (%),U2OS; [4],13% and 6%
same,Population Mitochondria Different-Phenotype (%),U2OS; [4],4% and 6%
same,Population Mitotic Cells (%),U2OS; [4],51% and 21%
same,Population Normal (%),U2OS; [4],93% and 98%
same,Population Pyknosed Nuclei (%),U2OS; [4],14% and 11%
same,Population Tubulin-Different-Phenotype (%),U2OS; [4],8% and 4%
same,Total Cell Count,U2OS; [4],213 and 119
same,Population Apoptotic (%),U2OS; [5],58% and 23%
same,Population Fragmented Nuclei (%),U2OS; [5],30% and 11%
same,Population Healthy Nuclei (%),U2OS; [5],47% and 65%
same,Population Hoechst High Intensity Objects (%),U2OS; [5],13% and 6%
same,Population Membrane Permeable-Phenotype (%),U2OS; [5],85% and 62%
same,Population Mitochondria Different-Phenotype (%),U2OS; [5],26% and 33%
same,Population Mitotic Cells (%),U2OS; [5],41% and 76%
same,Population Normal (%),U2OS; [5],86% and 94%
same,Population Pyknosed Nuclei (%),U2OS; [5],21% and 22%
same,Population Tubulin-Different-Phenotype (%),U2OS; [5],76% and 54%
same,Total Cell Count,U2OS; [5],197 and 100
same,Population Apoptotic (%),U2OS; [6],57% and 62%
same,Population Fragmented Nuclei (%),U2OS; [6],25% and 15%
same,Population Healthy Nuclei (%),U2OS; [6],56% and 72%
same,Population Hoechst High Intensity Objects (%),U2OS; [6],2% and 0%
same,Population Membrane Permeable-Phenotype (%),U2OS; [6],15% and 9%
same,Population Mitochondria Different-Phenotype (%),U2OS; [6],8% and 4%
same,Population Mitotic Cells (%),U2OS; [6],42% and 37%
same,Population Normal (%),U2OS; [6],97% and 99%
same,Population Pyknosed Nuclei (%),U2OS; [6],17% and 12%
same,Population Tubulin-Different-Phenotype (%),U2OS; [6],7% and 5%
same,Total Cell Count,U2OS; [6],234 and 134
same,Population Apoptotic (%),U2OS; [1],63% and 51%
same,Population Healthy Nuclei (%),U2OS; [1],34% and 58%
same,Population Hoechst High Intensity Objects (%),U2OS; [1],11% and 2%
same,Population Membrane Permeable-Phenotype (%),U2OS; [1],55% and 40%
same,Population Mitochondria Different-Phenotype (%),U2OS; [1],38% and 32%
same,Population Mitotic Cells (%),U2OS; [1],36% and 48%
same,Population Normal (%),U2OS; [1],88% and 97%
same,Population Pyknosed Nuclei (%),U2OS; [1],30%
same,Population Tubulin-Different-Phenotype (%),U2OS; [1],45% and 30%
same,Total Cell Count,U2OS; [1],195 and 96
same,Population Apoptotic (%),U2OS; [2],60% and 73%
same,Population Fragmented Nuclei (%),U2OS; [2],21% and 16%
same,Population Healthy Nuclei (%),U2OS; [2],61% and 72%
same,Population Hoechst High Intensity Objects (%),U2OS; [2],3% and 2%
same,Population Membrane Permeable-Phenotype (%),U2OS; [2],7% and 9%
same,Population Mitochondria Different-Phenotype (%),U2OS; [2],2% and 7%
same,Population Mitotic Cells (%),U2OS; [2],39% and 26%
same,Population Normal (%),U2OS; [2],96% and 97%
same,Population Pyknosed Nuclei (%),U2OS; [2],16% and 10%
same,Population Tubulin-Different-Phenotype (%),U2OS; [2],3% and 6%
same,Total Cell Count,U2OS; [2],297 and 180
same,Population Apoptotic (%),U2OS; [3],72% and 56%
same,Population Fragmented Nuclei (%),U2OS; [3],33% and 19%
same,Population Healthy Nuclei (%),U2OS; [3],25% and 48%
same,Population Hoechst High Intensity Objects (%),U2OS; [3],9% and 5%
same,Population Membrane Permeable-Phenotype (%),U2OS; [3],41% and 35%
same,Population Mitochondria Different-Phenotype (%),U2OS; [3],33%
same,Population Mitotic Cells (%),U2OS; [3],27% and 43%
same,Population Normal (%),U2OS; [3],90% and 94%
same,Population Pyknosed Nuclei (%),U2OS; [3],40% and 32%
same,Population Tubulin-Different-Phenotype (%),U2OS; [3],33% and 28%
same,Total Cell Count,U2OS; [3],219 and 98
